Laboratory results from ChEMBL document CHEMBL5058577, “EUbOPEN Chemogenomics Library 2 (Multiplex)” (2022).

Test system: HEK-293T
Assay: Multiplex assay against HEK293T
Format: toxicity, cell-based
Conditions: human
Procedure, shortened: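 Cells stained live at seeding with Hoechst33342, BioTracker Green Microtubule Cytoskeleton Dye, MitoTracker Red and Annexin V Alexa Fluor 680 were imaged on a CQ1 microscope at 37°C and 5% CO2 after compound addition. Their classification by CellPathfinder machine-learning gating ran from Hoechst high-intensity objects versus normal cells, to healthy, pyknosed or fragmented nuclei among normal cells, to mitotic or apoptotic among pyknosed cells. Tubulin, mitochondrial-mass and membrane-permeability phenotypes are per cents of healthy-nucleus cells.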

[1] = 12 h, 1 µM, compound concentration 1 uM, replicate 1
[2] = 12 h, 1 µM, compound concentration 1 uM, replicate 2
[3] = 12 h, 10 µM, compound concentration 10 uM, replicate 1
[4] = 12 h, 10 µM, compound concentration 10 uM, replicate 2
[5] = 24 h, 1 µM, compound concentration 1 uM, replicate 1
[6] = 24 h, 1 µM, compound concentration 1 uM, replicate 2
[7] = 24 h, 10 µM, compound concentration 10 uM, replicate 1
[8] = 24 h, 10 µM, compound concentration 10 uM, replicate 2
[9] = 48 h, 1 µM, compound concentration 1 uM, replicate 1
[10] = 48 h, 1 µM, compound concentration 1 uM, replicate 2
[11] = 48 h, 10 µM, compound concentration 10 uM, replicate 1
[12] = 48 h, 10 µM, compound concentration 10 uM, replicate 2

## COc1cc(Nc2ncc3c(n2)-c2ccc(Cl)cc2C(c2c(F)cccc2OC)=NC3)ccc1C(=O)O [ALISERTIB]
[1]
  Population Apoptotic (%): 38%
  Population Fragmented Nuclei (%): 3%
  Population Healthy Nuclei (%): 88%
  Population Hoechst High Intensity Objects (%): 5%
  Population Membrane Permeable-Phenotype (%): 0%
  Population Mitochondria Different-Phenotype (%): 44%
  Population Mitotic Cells (%): 61%
  Population Normal (%): 94%
  Population Pyknosed Nuclei (%): 7%
  Population Tubulin-Different-Phenotype (%): 46%
[2]
  Population Apoptotic (%): 61%
  Population Fragmented Nuclei (%): 7%
  Population Healthy Nuclei (%): 85%
  Population Hoechst High Intensity Objects (%): 7%
  Population Mitochondria Different-Phenotype (%): 69%
  Population Mitotic Cells (%): 38%
  Population Normal (%): 93%
  Population Tubulin-Different-Phenotype (%): 49%
[3]
  Population Apoptotic (%): 61%
  Population Fragmented Nuclei (%): 8%
  Population Healthy Nuclei (%): 74%
  Population Hoechst High Intensity Objects (%): 9%
  Population Membrane Permeable-Phenotype (%): 0%
  Population Mitochondria Different-Phenotype (%): 80%
  Population Mitotic Cells (%): 38%
  Population Normal (%): 90%
  Population Pyknosed Nuclei (%): 16%
  Population Tubulin-Different-Phenotype (%): 68%
[4]
  Population Apoptotic (%): 88%
  Population Fragmented Nuclei (%): 9%
  Population Healthy Nuclei (%): 72%
  Population Hoechst High Intensity Objects (%): 15%
  Population Mitochondria Different-Phenotype (%): 82%
  Population Mitotic Cells (%): 11%
  Population Normal (%): 84%
  Population Pyknosed Nuclei (%): 17%
  Population Tubulin-Different-Phenotype (%): 54%
[5]
  Population Apoptotic (%): 50%
  Population Fragmented Nuclei (%): 10%
  Population Healthy Nuclei (%): 82%
  Population Hoechst High Intensity Objects (%): 3%
  Population Membrane Permeable-Phenotype (%): 0%
  Population Mitochondria Different-Phenotype (%): 25%
  Population Mitotic Cells (%): 50%
  Population Normal (%): 96%
  Population Pyknosed Nuclei (%): 7%
  Population Tubulin-Different-Phenotype (%): 31%
[6]
  Population Apoptotic (%): 47%
  Population Fragmented Nuclei (%): 9%
  Population Healthy Nuclei (%): 81%
  Population Hoechst High Intensity Objects (%): 9%
  Population Mitochondria Different-Phenotype (%): 47%
  Population Mitotic Cells (%): 52%
  Population Normal (%): 90%
  Population Pyknosed Nuclei (%): 9%
  Population Tubulin-Different-Phenotype (%): 30%
[7]
  Population Apoptotic (%): 54%
  Population Fragmented Nuclei (%): 8%
  Population Healthy Nuclei (%): 74%
  Population Hoechst High Intensity Objects (%): 6%
  Population Membrane Permeable-Phenotype (%): 0%
  Population Mitochondria Different-Phenotype (%): 75%
  Population Mitotic Cells (%): 45%
  Population Normal (%): 93%
  Population Pyknosed Nuclei (%): 16%
  Population Tubulin-Different-Phenotype (%): 64%
[8]
  Population Apoptotic (%): 56%
  Population Fragmented Nuclei (%): 12%
  Population Healthy Nuclei (%): 55%
  Population Hoechst High Intensity Objects (%): 34%
  Population Membrane Permeable-Phenotype (%): 1%
  Population Mitochondria Different-Phenotype (%): 86%
  Population Mitotic Cells (%): 43%
  Population Normal (%): 65%
  Population Pyknosed Nuclei (%): 31%
  Population Tubulin-Different-Phenotype (%): 50%
[9]
  Population Apoptotic (%): 31%
  Population Fragmented Nuclei (%): 14%
  Population Healthy Nuclei (%): 79%
  Population Hoechst High Intensity Objects (%): 3%
  Population Membrane Permeable-Phenotype (%): 0%
  Population Mitochondria Different-Phenotype (%): 14%
  Population Mitotic Cells (%): 68%
  Population Normal (%): 96%
  Population Pyknosed Nuclei (%): 5%
  Population Tubulin-Different-Phenotype (%): 17%
[10]
  Population Apoptotic (%): 57%
  Population Fragmented Nuclei (%): 16%
  Population Healthy Nuclei (%): 77%
  Population Hoechst High Intensity Objects (%): 15%
  Population Mitochondria Different-Phenotype (%): 27%
  Population Mitotic Cells (%): 42%
  Population Normal (%): 84%
  Population Tubulin-Different-Phenotype (%): 24%
[11]
  Population Apoptotic (%): 48%
  Population Fragmented Nuclei (%): 13%
  Population Healthy Nuclei (%): 78%
  Population Hoechst High Intensity Objects (%): 5%
  Population Membrane Permeable-Phenotype (%): 0%
  Population Mitochondria Different-Phenotype (%): 57%
  Population Mitotic Cells (%): 52%
  Population Normal (%): 94%
  Population Pyknosed Nuclei (%): 7%
  Population Tubulin-Different-Phenotype (%): 42%
[12]
  Population Apoptotic (%): 82%
  Population Fragmented Nuclei (%): 19%
  Population Healthy Nuclei (%): 61%
  Population Hoechst High Intensity Objects (%): 32%
  Population Membrane Permeable-Phenotype (%): 4%
  Population Mitochondria Different-Phenotype (%): 73%
  Population Mitotic Cells (%): 17%
  Population Normal (%): 67%
  Population Pyknosed Nuclei (%): 19%
  Population Tubulin-Different-Phenotype (%): 38%
